Laboratory results taken from ChEMBL document CHEMBL1122366, “Potential antiatherosclerotic agents. 3. Substituted benzoic and non benzoic acid analogues of cetaben” (1983).

Tests used:
Rattus norvegicus [1] = assay: In vivo triglyceride lowering activity when dosed as 0.01 % of the diet; type: functional
Procedure, shortened: (§1)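 Normal rats were dosed in the diet. Serum sterol and triglyceride levels were measured and expressed as the mean percent of control values. Significance versus control was reported at p < 0.05, 0.01 and 0.001.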

Rattus norvegicus [2] = assay: In vivo sterol lowering activity at dose of 0.10 % of the diet; type: functional; procedure, shortened: as §1
Rattus norvegicus [3] = assay: In vivo triglyceride lowering activity when dosed at 0.03 % of the diet; type: functional; procedure, shortened: as §1
Rattus norvegicus [4] = assay: In vivo sterol lowering activity when dosed as 0.03 % of the diet; type: functional; procedure, shortened: as §1
Rattus norvegicus [5] = assay: In vivo triglyceride lowering activity dosed at 0.10 % of the diet.; type: functional; procedure, shortened: as §1
[6] = biological target: T1, Sterol O-acyltransferase 1 (Rattus norvegicus) (UniProt O70536); assay: In vitro inhibition of acyl coenzyme A:cholesterol acyltransferase; parameters: concentration or dose not given beside the values; conditions: concentration not given here
T1 sequence (whole entry): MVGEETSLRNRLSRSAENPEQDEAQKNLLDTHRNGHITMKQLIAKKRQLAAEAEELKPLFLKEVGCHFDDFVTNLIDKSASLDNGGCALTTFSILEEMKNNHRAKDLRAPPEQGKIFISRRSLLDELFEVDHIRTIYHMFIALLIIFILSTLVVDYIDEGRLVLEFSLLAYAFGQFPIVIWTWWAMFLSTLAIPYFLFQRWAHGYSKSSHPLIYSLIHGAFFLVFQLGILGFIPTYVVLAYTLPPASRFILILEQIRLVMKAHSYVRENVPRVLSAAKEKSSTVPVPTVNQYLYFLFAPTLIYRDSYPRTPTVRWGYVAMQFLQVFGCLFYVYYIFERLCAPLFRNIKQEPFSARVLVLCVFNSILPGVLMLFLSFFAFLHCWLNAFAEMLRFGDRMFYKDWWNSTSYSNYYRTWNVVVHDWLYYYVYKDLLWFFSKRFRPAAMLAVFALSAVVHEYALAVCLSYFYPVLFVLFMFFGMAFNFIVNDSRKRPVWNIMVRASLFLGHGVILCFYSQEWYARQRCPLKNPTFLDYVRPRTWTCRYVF
Procedure, shortened: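 Enzyme fatty acyl-CoA:cholesterol acyltransferase (ACAT), assayed in vitro at a single drug concentration of 5.2 μg/mL. The value is the mean percent inhibition of enzyme activity.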

Rattus norvegicus [7] = assay: In vivo sterol lowering activity when dosed as 0.01 % of the diet; type: functional; procedure, shortened: as §1
Rattus norvegicus [8] = assay: In vivo triglyceride lowering activity when dosed as 0.025 % of the diet
Rattus norvegicus [9] = assay: In vivo triglyceride lowering activity when dosed at 0.05 % of the diet

`CCCCCCCCCCCCCCCCNc1ccc(C(=O)NN)cc1` was tested. Which “serum triglyceride level, percent of control” value (Rattus norvegicus [1]) did it give?
Its value is 108%.

What about the “serum sterol level, percent of control” value (Rattus norvegicus [2]) of the same molecule?
Its value is 116%.

What about the “serum triglyceride level, percent of control” value (Rattus norvegicus [3]) of the same molecule?
Its value is 84%.

And the “serum sterol level, percent of control” value (Rattus norvegicus [4])?
Its value is 105%.

What about the “serum triglyceride, percent of control” value (Rattus norvegicus [5]) of the same molecule?
Its value is 84%.

What about the inhibition [6] of the same molecule?
The inhibition was < 24%.

What about the “serum sterol level, % of control” value (Rattus norvegicus [7]) of the same molecule?
The value was 110%.

With `CCCCCCCCCCCCCCCCNc1ccc(C(C)(C)C(=O)O)cc1` as the molecule, how does the “serum triglyceride level, percent of control” value (Rattus norvegicus [1]) read?
The value was 109%.

And the “serum sterol level, percent of control” value (Rattus norvegicus [2])?
The value was 107%.

And the “serum triglyceride level, percent of control” value (Rattus norvegicus [3])?
Its value is 121%.

And the “serum sterol level, percent of control” value (Rattus norvegicus [4])?
Its value is 111%.

What about the “serum triglyceride, percent of control” value (Rattus norvegicus [5]) of the same molecule?
The value was 116%.

What about the inhibition [6] of the same molecule?
Its inhibition is < 27%.

And the “serum sterol level, % of control” value (Rattus norvegicus [7])?
The value was 93%.

How did the “serum triglyceride level, percent of control” value (Rattus norvegicus [1]) turn out when `CCCCCCCCCCCCCCCCNC1CCC(C(=O)O)CC1` (stereo not given) was run?
Its value is 75%.

What about the “serum sterol level, percent of control” value (Rattus norvegicus [2]) of the same molecule?
Its value is <75%.

And the “serum triglyceride level, percent of control” value (Rattus norvegicus [3])?
Its value is 79%.

And the “serum sterol level, percent of control” value (Rattus norvegicus [4])?
Its value is <86%.

And the “serum triglyceride, percent of control” value (Rattus norvegicus [5])?
Its value is 71%.

And the inhibition [6]?
Its inhibition is < 48%.

And the “serum sterol level, % of control” value (Rattus norvegicus [7])?
The value was 97%.

For `CCCCCCCCCCCCCCCCNc1ccc(C(=O)CCC(=O)O)cc1`, which “serum sterol level, percent of control” value (Rattus norvegicus [2]) is on record?
The value was 109%.

What about the Diet (Rattus norvegicus [8]) of the same molecule?
Its Diet is <82%.

What about the “serum triglyceride level, percent of control” value (Rattus norvegicus [3]) of the same molecule?
Its value is <72%.

What about the “serum sterol level, percent of control” value (Rattus norvegicus [4]) of the same molecule?
Its value is 100%.

What about the “serum triglyceride, percent of control” value (Rattus norvegicus [5]) of the same molecule?
Its value is <66%.

And the inhibition [6]?
Its inhibition is 16%.

What about the “serum sterol level, % of control” value (Rattus norvegicus [7]) of the same molecule?
Its value is 116%.

What does the source list for `CCCCCCCCCCCCCCCCNc1ccc(C(=O)O)c(OCCCCCCCCCCCCCCCC)c1`?
serum triglyceride level, percent of control (Rattus norvegicus [1]): 126%; serum sterol level, percent of control (Rattus norvegicus [2]): 95%; serum triglyceride level, percent of control (Rattus norvegicus [3]): 82%; serum sterol level, percent of control (Rattus norvegicus [4]): 99%; serum triglyceride, percent of control (Rattus norvegicus [5]): 84%; inhibition [6]: 6%; serum sterol level, % of control (Rattus norvegicus [7]): 90%

Which “serum triglyceride level, percent of control” value (Rattus norvegicus [1]) does the source give for `CCCCCCCCCCCCCCCCNc1ccc(C2=NCCCO2)cc1` here?
The value was 99%.

And the “serum sterol level, percent of control” value (Rattus norvegicus [2])?
The value was <87%.

And the “serum triglyceride level, percent of control” value (Rattus norvegicus [3])?
The value was 127%.

What about the “serum sterol level, percent of control” value (Rattus norvegicus [4]) of the same molecule?
The value was 100%.

And the “serum triglyceride, percent of control” value (Rattus norvegicus [5])?
Its value is <68%.

What about the inhibition [6] of the same molecule?
The inhibition was 2%.

What about the “serum sterol level, % of control” value (Rattus norvegicus [7]) of the same molecule?
Its value is 97%.

What does the source list for `CCCCCCCCCCCCCCCCNc1ccc(C(=O)O)c(OC)c1`?
serum triglyceride level, percent of control (Rattus norvegicus [1]): 75%; serum sterol level, percent of control (Rattus norvegicus [2]): 98%; serum sterol level, percent of control (Rattus norvegicus [4]): 105%; serum triglyceride, percent of control (Rattus norvegicus [5]): 77%; Diet (Rattus norvegicus [9]): <66%; serum sterol level, % of control (Rattus norvegicus [7]): 104%

What does the source list for `CCCCCCCCCCCCCCCCNc1ccc(CCC(=O)OCC)cc1`?
serum triglyceride level, percent of control (Rattus norvegicus [1]): 96%; serum sterol level, percent of control (Rattus norvegicus [2]): 84%; serum triglyceride level, percent of control (Rattus norvegicus [3]): 88%; serum sterol level, percent of control (Rattus norvegicus [4]): 89%; serum triglyceride, percent of control (Rattus norvegicus [5]): <45%; inhibition [6]: 7%; serum sterol level, % of control (Rattus norvegicus [7]): 89%

For `CCCCCCCCCCCCCCCCNc1ccc(C(=O)Oc2ccc(Cl)cc2)cc1`, which “serum triglyceride level, percent of control” value (Rattus norvegicus [1]) is on record?
The value was 91%.

What about the “serum sterol level, percent of control” value (Rattus norvegicus [2]) of the same molecule?
The value was 91%.

What about the “serum triglyceride level, percent of control” value (Rattus norvegicus [3]) of the same molecule?
The value was 85%.

And the “serum sterol level, percent of control” value (Rattus norvegicus [4])?
Its value is <86%.

What about the “serum triglyceride, percent of control” value (Rattus norvegicus [5]) of the same molecule?
Its value is 83%.

And the inhibition [6]?
The inhibition was 0%.

And the “serum sterol level, % of control” value (Rattus norvegicus [7])?
The value was 94%.

For `CCCCCCCCCCCCCCCCN(CC(=O)OCC)c1ccc(C(=O)OC)cc1`, which “serum triglyceride level, percent of control” value (Rattus norvegicus [1]) is on record?
The value was 113%.

And the “serum sterol level, percent of control” value (Rattus norvegicus [2])?
Its value is 104%.

And the “serum triglyceride level, percent of control” value (Rattus norvegicus [3])?
Its value is 97%.

And the “serum sterol level, percent of control” value (Rattus norvegicus [4])?
The value was 100%.

And the “serum triglyceride, percent of control” value (Rattus norvegicus [5])?
Its value is 104%.

And the inhibition [6]?
The inhibition was 12%.

And the “serum sterol level, % of control” value (Rattus norvegicus [7])?
The value was 106%.

How did the “serum triglyceride level, percent of control” value (Rattus norvegicus [1]) turn out when `CCCCCCCCCCCCCCCCNc1ccc(C(=O)OC2CCCCO2)cc1` (stereo not given) was run?
The value was 108%.

And the “serum sterol level, percent of control” value (Rattus norvegicus [2])?
Its value is <74%.

And the Diet (Rattus norvegicus [3])?
The Diet was 98%.

What about the “serum sterol level, percent of control” value (Rattus norvegicus [4]) of the same molecule?
Its value is <76%.

What about the “serum triglyceride, percent of control” value (Rattus norvegicus [5]) of the same molecule?
Its value is <54%.

What about the inhibition [6] of the same molecule?
Its inhibition is 0%.

And the “serum sterol level, % of control” value (Rattus norvegicus [7])?
Its value is 91%.

Which results are given for `CCCCCCCCCCCCCCCCNc1ccc(C2OCCO2)cc1`?
serum triglyceride level, percent of control (Rattus norvegicus [1]): 100%; serum sterol level, percent of control (Rattus norvegicus [2]): <71%; serum triglyceride level, percent of control (Rattus norvegicus [3]): 82%; serum sterol level, percent of control (Rattus norvegicus [4]): <77%; serum triglyceride, percent of control (Rattus norvegicus [5]): <47%; inhibition [6]: 0%; serum sterol level, % of control (Rattus norvegicus [7]): <85%

What does the source list for `CCCCCCCCCCCCCCCCNc1ccc(C(=O)O)c(C)c1`?
serum triglyceride level, percent of control (Rattus norvegicus [1]): 112%; serum sterol level, percent of control (Rattus norvegicus [2]): 103%; serum triglyceride level, percent of control (Rattus norvegicus [3]): 121%; serum sterol level, percent of control (Rattus norvegicus [4]): 100%; serum triglyceride, percent of control (Rattus norvegicus [5]): 105%; inhibition [6]: 38%; serum sterol level, % of control (Rattus norvegicus [7]): 101%
